Experimental data from ChEMBL document CHEMBL1140385, “Synthesis and antibacterial activity of 3-substituted-6-(3-ethyl-4-methylanilino)uracils” (J Med Chem, 2005).
Converted amounts (≈) assume the structure as drawn.

Key:
[1] = system: Enterococcus faecium; test: In vitro minimum inhibitory concentration against Enterococcus fecium upon incubation at 37 degree C for 16 to 24 hr by dissolving in DMSO (1%); type: functional
Method in brief: (§1)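 Broth microdilution (modified NCCLS M7-A4). Enterococci grown to log phase in brain-heart infusion broth, seeded at (3-7) × 10⁵ CFU/mL. Compounds 2-fold diluted from DMSO stocks, 20 to 1.25 µg/mL, final 1% DMSO, in duplicate. Incubated 37 °C, 16-24 h, with shaking. OD600 read.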

[2] = system: Enterococcus faecalis; test: In vitro minimum inhibitory concentration against Enterococcus faecalis upon incubation at 37 degree C for 16 to 24 hr by dissolving in DMSO (1%); type: functional
Method in brief: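 Log-phase E. faecalis was grown in brain-heart infusion broth and seeded at (3-7) × 10^5 CFU/mL. Duplicate 2-fold dilutions ran from 20 to 1.25 µg/mL, final 1% DMSO. After 16-24 h at 37 °C with shaking, OD600 was read.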

[3] = system: Staphylococcus aureus; test: In vitro minimum inhibitory concentration against Staphylococcus aureus (Smith) upon incubation at 37 degree C for 16 to 24 hr by dissolving in DMSO (1%); type: functional
[4] = system: Enterococcus faecium; test: In vitro minimum inhibitory concentration against Vancomycin resistant Enterococci faecium upon incubation at 37 degree C for 16 to 24 hr by dissolving in DMSO (1%); type: functional; method in brief: as §1
[5] = system: Staphylococcus aureus; test: In vitro minimum inhibitory concentration against Methicillin-resistant Staphylococcus aureus upon incubation at 37 degree C for 16 to 24 hr by dissolving in DMSO (1%); type: functional
Method in brief: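 Broth microdilution (modified NCCLS M7-A4). Staphylococci grown to log phase in Luria broth, seeded at (3-7) × 10⁵ CFU/mL. Compounds 2-fold diluted from DMSO stocks, 20 to 1.25 µg/mL, final 1% DMSO, in duplicate. Incubated 37 °C, 16-24 h, with shaking. OD600 read.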

[6] = system: Enterococcus faecalis; test: Serum effect on MIC of compound was measured against Enterococcus faecalis as ratio of MIC value in presence and absence of 50% fetal calf serum; type: functional
Method in brief: (§2)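 Broth microdilution MIC was repeated with 50% fetal calf serum added to the growth medium (LB for S. aureus, brain-heart infusion broth for E. faecalis). The inoculum was (3-7) × 10^5 CFU/mL in 1% DMSO, incubated at 37 °C for 16-24 h, and read by OD600. The serum effect is the MIC with serum relative to the MIC without serum.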

[7] = system: Staphylococcus aureus; test: Serum effect on MIC against Staphylococcus aureus (Smith) as ratio of MIC value in presence and absence of 50% fetal calf serum; type: functional; method in brief: as §2
[8] = system: Bacillus subtilis; test: In vitro minimum inhibitory concentration against Bacillus subtilis upon incubation at 37 degree C for 16 to 24 h; type: functional
[9] = system: Staphylococcus aureus; test: In vitro minimum inhibitory concentration against Staphylococcus aureus upon incubation at 37 degree C for 16 to 24 hr by dissolving in DMSO (1%); type: functional
[10] = target: DNA polymerase III PolC-type (Bacillus subtilis (strain 168), UniProt P13267); test: Inhibitory concentration against Bacillus subtilis DNA polymerase IIIC using [3H]dTMP 250 pM (30 degree C for 10 min)
Method in brief: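 Homogeneous recombinant B. subtilis pol IIIC, 0.025-0.06 units, acted on activated calf thymus DNA with Mg2+, DTT, glycerol, dATP, dCTP, dTTP and [3H]dTTP, without dGTP. Compounds were serially diluted from DMSO. Reactions ran 10 min at 30 °C, were stopped with TCA-pyrophosphate, and the filter-collected precipitate was scintillation counted. Apparent Ki was read directly from this truncated assay; average standard deviation ±44%.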

[11] = system: Staphylococcus aureus; test: Effect on survival of staphylococcus aureus (Smith) ip-infected mice at a concentration 10 mg/kg; type: functional
Method in brief: (§3)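 Male pathogen-free Swiss-Webster mice (20-24 g), groups of five, infected ip with ca. 10⁸ CFU log-phase S. aureus Smith (grown 37 °C in LB, washed, in 0.5 mL LB). Single ip dose 15 min post-infection, in 10% DMSO/peanut oil or PBS. Survivors counted at 72 h post-infection.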

[12] = system: Staphylococcus aureus; test: Effect on survival of staphylococcus aureus (Smith) ip-infected mice at a concentration 20 mg/kg; type: functional; method in brief: as §3

Sequence of DNA polymerase III PolC-type (P13267 whole entry, the tested form may be a part): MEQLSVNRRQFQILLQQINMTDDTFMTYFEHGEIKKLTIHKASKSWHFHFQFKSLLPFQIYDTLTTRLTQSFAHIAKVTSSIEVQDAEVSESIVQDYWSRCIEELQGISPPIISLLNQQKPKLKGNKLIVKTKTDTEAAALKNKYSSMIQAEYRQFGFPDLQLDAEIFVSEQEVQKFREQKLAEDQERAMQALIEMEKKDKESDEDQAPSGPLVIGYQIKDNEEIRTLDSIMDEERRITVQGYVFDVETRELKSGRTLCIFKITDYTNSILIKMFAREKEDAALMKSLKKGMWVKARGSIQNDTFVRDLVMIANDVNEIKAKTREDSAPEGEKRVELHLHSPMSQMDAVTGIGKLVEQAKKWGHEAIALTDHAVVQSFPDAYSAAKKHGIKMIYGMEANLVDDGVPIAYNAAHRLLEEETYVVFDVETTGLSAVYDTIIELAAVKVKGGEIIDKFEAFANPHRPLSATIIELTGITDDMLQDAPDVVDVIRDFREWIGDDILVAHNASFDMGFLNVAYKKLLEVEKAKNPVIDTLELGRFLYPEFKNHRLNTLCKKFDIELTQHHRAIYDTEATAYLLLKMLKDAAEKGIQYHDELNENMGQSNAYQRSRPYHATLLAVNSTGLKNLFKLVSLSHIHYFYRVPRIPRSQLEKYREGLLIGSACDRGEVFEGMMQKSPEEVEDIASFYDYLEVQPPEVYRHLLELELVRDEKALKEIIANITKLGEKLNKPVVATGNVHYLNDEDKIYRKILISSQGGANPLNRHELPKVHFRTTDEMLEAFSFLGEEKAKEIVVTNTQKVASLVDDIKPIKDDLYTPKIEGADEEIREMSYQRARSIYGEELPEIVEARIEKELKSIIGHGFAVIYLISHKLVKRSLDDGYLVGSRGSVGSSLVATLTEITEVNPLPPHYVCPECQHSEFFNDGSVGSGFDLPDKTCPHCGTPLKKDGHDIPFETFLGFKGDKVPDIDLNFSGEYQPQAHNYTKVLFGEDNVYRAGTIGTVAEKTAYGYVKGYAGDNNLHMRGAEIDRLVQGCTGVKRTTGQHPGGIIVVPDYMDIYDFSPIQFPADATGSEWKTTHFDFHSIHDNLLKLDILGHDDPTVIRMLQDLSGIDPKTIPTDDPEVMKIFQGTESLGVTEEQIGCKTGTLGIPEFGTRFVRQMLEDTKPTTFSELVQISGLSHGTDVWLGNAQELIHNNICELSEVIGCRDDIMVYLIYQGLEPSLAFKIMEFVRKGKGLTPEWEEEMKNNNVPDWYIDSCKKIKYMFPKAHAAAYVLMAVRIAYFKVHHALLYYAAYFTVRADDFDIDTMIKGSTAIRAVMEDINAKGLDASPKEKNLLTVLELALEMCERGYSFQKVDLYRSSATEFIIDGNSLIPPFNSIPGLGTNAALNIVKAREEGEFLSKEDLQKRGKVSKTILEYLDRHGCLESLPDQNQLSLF

Structure (SMILES) | MIC [1] [µg/mL] | MIC [2] [µg/mL] | MIC [3] [µg/mL] | MIC [4] [µg/mL] | MIC [5] [µg/mL] | MIC+/MIC- [6] | MIC+/MIC- [7] | MIC [8] [µg/mL] | MIC [9] [µg/mL] | Ki [10] [nM] | Activity [11] | Activity [12]
CCc1cc(Nc2cc(=O)n(CCCN3CCOCC3)c(=O)[nH]2)ccc1C | 5 (≈ 13.4 µM) | 10 (≈ 26.8 µM) | 10 (≈ 26.8 µM) | 5 (≈ 13.4 µM) | 10 (≈ 26.8 µM) | 1.6 | 2.9 | – | – | – | – | –
CCc1cc(Nc2cc(=O)n(CCCCCCCCN3CCOCC3)c(=O)[nH]2)ccc1C | 10 (≈ 22.6 µM) | 10 (≈ 22.6 µM) | 10 (≈ 22.6 µM) | 5 (≈ 11.3 µM) | 20 (≈ 45.2 µM) | >12.8 | >7.1 | 2.5 (≈ 5.65 µM) | 10 (≈ 22.6 µM) | 76 | – | –
CCc1cc(Nc2cc(=O)n(CCCOC)c(=O)[nH]2)ccc1C | 2.5 (≈ 7.88 µM) | 5 (≈ 15.8 µM) | 2.5 (≈ 7.88 µM) | 2.5 (≈ 7.88 µM) | 2.5 (≈ 7.88 µM) | – | 4.9 | < 1.25 | 2.5 (≈ 7.88 µM) | 120 | – | –
CCc1cc(Nc2cc(=O)n(CCCO)c(=O)[nH]2)ccc1C | 2.5 (≈ 8.24 µM) | 5 (≈ 16.5 µM) | 5 (≈ 16.5 µM) | 2.5 (≈ 8.24 µM) | 5 (≈ 16.5 µM) | – | 5.6 | < 1.25 | 2.5 (≈ 8.24 µM) | 130 | – | –
CCc1cc(Nc2cc(=O)n(CCOCCOC)c(=O)[nH]2)ccc1C | 5 (≈ 14.4 µM) | 5 (≈ 14.4 µM) | – | 5 (≈ 14.4 µM) | 5 (≈ 14.4 µM) | – | 5.5 | – | 5 (≈ 14.4 µM) | – | 2 | –
CCc1cc(Nc2cc(=O)n(CCOCCOc3ccccc3)c(=O)[nH]2)ccc1C | 2.5 (≈ 6.11 µM) | 5 (≈ 12.2 µM) | 20 (≈ 48.8 µM) | 5 (≈ 12.2 µM) | 20 (≈ 48.8 µM) | – | >5.6 | < 1.25 | 20 (≈ 48.8 µM) | 56 | – | –
CCc1cc(Nc2cc(=O)n(CCCCCO)c(=O)[nH]2)ccc1C | 2.5 (≈ 7.54 µM) | 2.5 (≈ 7.54 µM) | 2.5 (≈ 7.54 µM) | 2.5 (≈ 7.54 µM) | 5 (≈ 15.1 µM) | – | 11.6 | < 1.25 | 5 (≈ 15.1 µM) | 43 | – | –
CCc1cc(Nc2cc(=O)n(CCCOC(C)=O)c(=O)[nH]2)ccc1C | 5 (≈ 14.5 µM) | 5 (≈ 14.5 µM) | 2.5 (≈ 7.24 µM) | 3.75 (≈ 10.9 µM) | 5 (≈ 14.5 µM) | – | – | 0.625 (≈ 1.81 µM) | 3.75 (≈ 10.9 µM) | 120 | – | –
CCc1cc(Nc2cc(=O)n(CCN3CCOCC3)c(=O)[nH]2)ccc1C | – | 5 (≈ 13.9 µM) | – | 5 (≈ 13.9 µM) | 5 (≈ 13.9 µM) | 2.7 | 5.5 | – | 10 (≈ 27.9 µM) | – | – | –
CCn1cc(C(=O)O)c(=O)c2cc(F)c(N3CCNCC3)cc21 [NORFLOXACIN] | 10 (≈ 31.3 µM) | 2.5 (≈ 7.83 µM) | 0.156 (≈ 0.489 µM) | 80 (≈ 251 µM) | 40 (≈ 125 µM) | 2.2 | 0.4 | 0.313 (≈ 0.98 µM) | 0.625 (≈ 1.96 µM) | – | – | –
CCc1cc(Nc2cc(=O)n(CCCCCOC(C)=O)c(=O)[nH]2)ccc1C | 3.75 (≈ 10 µM) | 5 (≈ 13.4 µM) | 7.5 (≈ 20.1 µM) | 3.75 (≈ 10 µM) | 2.5 (≈ 6.69 µM) | – | – | 0.625 (≈ 1.67 µM) | 5 (≈ 13.4 µM) | 68 | – | –
CN[C@H](CC(C)C)C(=O)N[C@H]1C(=O)N[C@@H](CC(N)=O)C(=O)N[C@H]2C(=O)N[C@H]3C(=O)N[C@H](C(=O)N[C@H](C(=O)O)c4cc(O)cc(O)c4-c4cc3ccc4O)[C@H](O)c3ccc(c(Cl)c3)Oc3cc2cc(c3O[C@@H]2O[C@H](CO)[C@@H](O)[C@H](O)[C@H]2O[C@H]2C[C@](C)(N)[C@H](O)[C@H](C)O2)Oc2ccc(cc2Cl)[C@H]1O [VANCOMYCIN] | 1.25 (≈ 0.863 µM) | 0.625 (≈ 0.431 µM) | – | > 20 | 0.625 (≈ 0.431 µM) | – | – | – | – | – | 5 | 5
CCc1cc(Nc2cc(=O)n(CCCCCCCCCO)c(=O)[nH]2)ccc1C | 2.5 (≈ 6.45 µM) | 2.5 (≈ 6.45 µM) | 2.5 (≈ 6.45 µM) | 2.5 (≈ 6.45 µM) | 20 (≈ 51.6 µM) | – | >32 | < 1.25 | 20 (≈ 51.6 µM) | 87 | – | –
CCc1cc(Nc2cc(=O)n(CCCC#N)c(=O)[nH]2)ccc1C | 5 (≈ 16 µM) | 5 (≈ 16 µM) | – | 5 (≈ 16 µM) | 5 (≈ 16 µM) | – | 5.4 | – | 5 (≈ 16 µM) | – | 2 | –
CCc1cc(Nc2cc(=O)n(CCCCCN)c(=O)[nH]2)ccc1C.Cl | 20 | > 20 | 10 | > 20 | 10 | – | – | < 1.25 | 5 | 185 | – | –
CCc1cc(Nc2cc(=O)n(CCOC)c(=O)[nH]2)ccc1C | 2.5 (≈ 8.24 µM) | 5 (≈ 16.5 µM) | 2.5 (≈ 8.24 µM) | 2.5 (≈ 8.24 µM) | 5 (≈ 16.5 µM) | – | 6.9 | < 1.25 | 2.5 (≈ 8.24 µM) | 127 | – | –
CCc1cc(Nc2cc(=O)n(CCOCCO)c(=O)[nH]2)ccc1C | 5 (≈ 15 µM) | 5 (≈ 15 µM) | 5 (≈ 15 µM) | 2.5 (≈ 7.5 µM) | 10 (≈ 30 µM) | – | 7.5 | – | – | – | 4 | –
